As a reminder, the CC50 is the concentration giving 50% cytotoxicity. High values mean better tolerance by the cells, low ones harm at low concentration. In general, EC50 refers to the concentration giving half of the maximal effect. By solubility is commonly meant the dissolved amount per volume that the medium holds. The term logP denotes the decadic logarithm of the partition coefficient of the neutral form, usually between octanol and water. High values mean higher lipophilicity, low ones lower lipophilicity. As usually defined, the half-life is how long it takes for the measured level to halve.

For one data set, the system named is Plasma. Description: (§1) Half life in human plasma at 10 ug/ml by LC/MS/MS analysis. It counts as ADME, cell-free.
The test system of data set [1] is Liver. Description: (§2) Half life in human liver S9 fractions at 1 uM measured pretreated up to 45 mins followed by NADPH addition by LC/MS/MS analysis. Particulars: s9, 1 µM. Type of data set: ADME, tissue-based. The gist of the method: (§3)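 Remaining parent was quantified by LC/MS/MS at several time points to give t1/2 (min). Data from at least two experiments in parallel.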

The next data set deals with TZM. Description: (§4) Cytotoxicity against human TZM-bl cells infected with HIV1 NL4-3. Type of data set: cell-based. Particulars: tzm.
The test system of data set [2] is Human immunodeficiency virus 1. Description: Fold resistance, ratio of EC50 for rilpivirine-resistant HIV1 NL4-3 reverse transcriptase E138K mutant to EC50 for wild type HIV1 NL4-3 reverse transcriptase. The gist of the method: (§5)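 Fold change calculated as EC50 against the resistant NL4-3 variant (E138K or E138K+M184I) divided by EC50 against wild-type NL4-3, both measured in parallel in TZM-bl cells by luciferase reporter expression.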

The nature of data set [3]: Inhibition of rilpivirine-resistant HIV1 NL4-3 reverse transcriptase E138K/M184I double mutant infected in human TZM-b1 cells after 2 days by bright Glo-luciferase reporter gene assay. Particulars: Human immunodeficiency virus 1, NL4-3, TZM-b1, 48 h. Type of data set: cell-based. The method, boiled down:
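TZM-bl cells infected with NL4-3 variant carrying E138K or E138K+M184I RT mutations; EC50 from luciferase reporter gene expression. Test compounds up to 100 ng/mL highest concentration; at least three experiments (n = 3). Run in parallel with wild-type NL4-3 and reference drug.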
A general note: In a reporter assay the amount or activity of a reporter protein is the signal.

Data set [4] in a line: Aqueous solubility of the compound in phosphate buffer at pH 7.4 after 4 hrs by HPLC-UV analysis. Type of data set: physicochemical. The gist of the method: (§6)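 Aqueous solubility measured by HPLC at pH 2.0 and at pH 7.4.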
Data set [5] can be described thus: Aqueous solubility of the compound in 0.01 M HCl at pH 2 after 4 hrs by HPLC-UV analysis. It counts as physicochemical. The method, boiled down:
as §6

Data set [6] can be described thus: Inhibition of wild type HIV1 NL4-3 reverse transcriptase infected in human TZM-b1 cells after 2 days by bright Glo-luciferase reporter gene assay. It counts as cell-based. Particulars: Human immunodeficiency virus 1, NL4-3, TZM-b1, 48 h. The method, boiled down:
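Anti-HIV activity against HIV-1 NL4-3 replication in TZM-bl cells, read out by luciferase gene expression. EC50 values from at least three experiments (n = 3). Top test concentration 100 ng/mL for the newly made series.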

Data set [7] has as its system Liver. Description: (§7) Half life in human liver microsomes at 1 uM pretreated up to 45 mins followed by NADPH addition by LC/MS/MS analysis. Type of data set: ADME, microsome. Particulars: microsomes, 1 µM. The gist of the method:
as §3
A general note: Microsomes from liver hold many membrane-bound enzymes, among them those of drug oxidation.

For data set [8], the system named is Human immunodeficiency virus. Description: Fold resistance, ratio of EC50 for rilpivirine-resistant HIV1 NL4-3 reverse transcriptase E138K/M184I double mutant to EC50 for wild type HIV1 NL4-3 reverse transcriptase. The method, boiled down:
as §5

A short description of data set [9]: Octanol-water partition coefficient, log P of the compound at pH 7.4 after 24 hrs by HPLC method. It counts as physicochemical. Particulars: pH 7.4, 24 h.
A short description of data set [10]: as §1. It counts as ADME, cell-free.
Data set [11] can be described thus: as §2. Particulars: liver S9 fraction. It counts as ADME, tissue-based. The method, boiled down:
as §3

The nature of data set [12]: as §4. Type of data set: cell-based. The note with it: TZM-bl cells infected with HIV1 NL4-3.
Data set [13] in a line: as §7. Type of data set: ADME, microsome. The note with it: liver microsomes. The gist of the method: as §3
Data set [14] in a line: Inhibition of wild-type HIV-1 3B reverse transcriptase infected in human MT4 cells assessed as reduction in virus-induced cytopathic effect after 5 days by MTT assay. Type of data set: cell-based. Particulars: Human immunodeficiency virus 1, 3B, MT4, 120 h.

Values after ≈ are worked out from the molar mass of the structure shown.

For `Cc1cc(/C=C/C#N)cc(C)c1Oc1cc(Nc2ccc(C#N)cc2)c(N)cc1C(=O)NCCCl`, the results for the t1/2 with Plasma, in the data set with Liver [1] and in the data set on Liver [7] were 8 h, 1.23 h and 1.02 h, respectively. In the data set on TZM, this compound came in with a 50% cytotoxic concentration (CC50) of more than 206 nM. In addition, the results for the Ratio EC50 in data set [2] and in data set [8] were 2.6 and 5.2, respectively. Moreover, the half-maximal effective concentration (EC50) was determined as 17.3 nM in data set [3] and 3.29 nM in [6]. Also, the solubility at 4 h in data set [4] is 1.59 µg/mL (≈ 3.27 µM); in data set [5] it was 9.53 µg/mL (≈ 19.6 µM). In data set [9], this compound gave a logP of more than 5.

For the compound `Cc1cc(/C=C/C#N)cc(C)c1Oc1cc(Nc2ccc(C#N)cc2)c(N)cc1C(N)=O`, the t1/2 with Plasma worked out at 65 h; in the data set on Liver [1], 1.8 h; in the data set with Liver [7], 1.5 h. In data set [9], this compound registered a log partition coefficient (logP) of 3.53.

With `Cc1cc(/C=C/C#N)cc(C)c1Oc1cc(Nc2ccc(C#N)cc2)c(N)cc1C(=O)N1CC(F)(F)C1`, the half-life at 10 ug/ml in data set [10] is 57 h. The half-life at 1 µM in data set [11] and in data set [13] was 0.233 h each time. The same compound came in with a CC50 in data set [12] of more than 200 nM. Also, the results for the solubility at 4 h in [4] and in data set [5] were 6.59 µg/mL (≈ 13.2 µM) and 57.6 µg/mL (≈ 115 µM), respectively. In addition, in data set [6], the concentration giving a half-maximal response (EC50) worked out at 13.4 nM. The compound further had a logP in [9] of 3.58.

With `Cc1cc(/C=C/C#N)cc(C)c1Oc1cc(Nc2ccc(C#N)cc2)c(N)cc1C(=O)NN`, the t1/2 in the data set with Plasma came out at 8 h; in the data set with Liver [1] it was 0.65 h; in the data set on Liver [7], 0.6 h. Moreover, in the data set on TZM, the CC50 was more than 228 nM. Further, the values for the solubility at 4 h in data set [4] and in data set [5] were 2.4 µg/mL (≈ 5.47 µM) and 89.6 µg/mL (≈ 204 µM), respectively. The midpoint of the response in [6], the EC50, lay at 11.6 nM. For the same compound, the lipophilicity (logP) in data set [9] came out at 2.31.

In the case of `Cc1cc(/C=C/C#N)cc(C)c1Oc1cc(Nc2ccc(C#N)cc2)c(N)cc1C(=O)N1CC1`, the t1/2 in the data set on Plasma was determined as 12 h; with Liver [1] it was 1.83 h; in the data set with Liver [7], 2.63 h. Besides, the CC50 in the data set on TZM is more than 223 nM. Besides, the Ratio EC50 in [2] amounted to 2.6; in data set [8], 5. Also, the 50% effective concentration (EC50) is 16.7 nM in data set [3] and 3.33 nM in data set [6]. The solubility at 4 h in [4] came to 1.2 µg/mL (≈ 2.67 µM); in [5], 94.2 µg/mL (≈ 210 µM). The lipophilicity (logP) in data set [9] came to 2.21.

Consider `Cc1cc(/C=C/C#N)cc(C)c1Oc1cc(Nc2ccc(C#N)cc2)c(N)cc1C(=O)NCCCO`, for which the cytotoxic concentration (CC50) in the data set with TZM is more than 208 nM. For the same compound, the Ratio EC50 in data set [2] amounted to 0.9. Also, the solubility at 4 h was found to be 1.01 µg/mL (≈ 2.1 µM) in data set [4] and 19.9 µg/mL (≈ 41.3 µM) in data set [5]. This compound also yielded a concentration for a half-maximal effect (EC50) in data set [6] of 24.9 nM. Besides, in [9], the logP is reported as 3.22.

Take `Cc1cc(C#N)cc(C)c1Oc1nc(Nc2ccc(C#N)cc2)nc(N)c1Br` [ETRAVIRINE]: the concentration giving a half-maximal response (EC50) in data set [14] is more than 1.5 nM.

Regarding `Cc1cc(/C=C/C#N)cc(C)c1Oc1cc(Nc2ccc(C#N)cc2)c(N)cc1C(=O)OCCC#N`, the t1/2 in the data set with Plasma was determined as 32 h; in the data set with Liver [1] it was 0.2 h; in the data set on Liver [7] it was 0.283 h. This compound also gave a CC50 with TZM of more than 210 nM. The Ratio EC50 turned out to be 2.4 in data set [2] and 4.1 in data set [8]. For the same compound, the EC50 in data set [3] was found to be 4.61 nM; in [6], 1.11 nM. Also, the solubility at 4 h in data set [4] was 0.36 µg/mL (≈ 0.754 µM); in data set [5] it was 0.94 µg/mL (≈ 1.97 µM). In [9], this compound yielded a logP of more than 5.

On to `Cc1cc(/C=C/C#N)cc(C)c1Nc1ccnc(Nc2ccc(C#N)cc2)n1` [RILPIVIRINE], for which the t1/2 in the data set with Plasma turned out to be 92 h; with Liver [1], 1.7 h; in the data set on Liver [7], 1.8 h. For the same compound, the 50% cytotoxic concentration (CC50) in the data set with TZM is more than 273 nM. Besides, the concentration for a half-maximal effect (EC50) in data set [3] is 2.38 nM; in [6] it was 0.44 nM. For the same compound, the logP in data set [9] is reported as more than 5.

As for `COCCOC(=O)c1cc(N)c(Nc2ccc(C#N)cc2)cc1Oc1c(C)cc(/C=C/C#N)cc1C`, the values for the t1/2 with Plasma, in the data set with Liver [1] and in the data set on Liver [7] were 62 h, 0.158 h and 0.317 h, respectively. Besides, in the data set with TZM, the 50% cytotoxic concentration (CC50) is more than 207 nM. The Ratio EC50 in [2] is 2.9; in data set [8] it was 6.3. The EC50 in data set [3] stood at 9.54 nM; in data set [6], 1.52 nM. Besides, the solubility at 4 h in data set [4] worked out at 0.77 µg/mL (≈ 1.6 µM); in data set [5], 1.64 µg/mL (≈ 3.4 µM). The compound also returned a lipophilicity (logP) in data set [9] of more than 5.

The values are drawn from ChEMBL document CHEMBL4020747, “Drug-like property-driven optimization of 4-substituted 1,5-diarylanilines as potent HIV-1 non-nucleoside reverse transcriptase inhibitors against rilpivirine-resistant mutant virus” (Bioorg Med Chem Lett, 2017).
